Assay results: ChEMBL document CHEMBL1155468, “Syntheses and evaluation of anticonvulsant profile and teratogenicity of novel amide derivatives of branched aliphatic carboxylic acids with 4-aminobenzensulfonamide” (J Med Chem, 2010)
The source made the active and inactive calls. The rule behind the calls is not given here.

Experiments:
[1] = tested on: Mus musculus; experiment: Anticonvulsant activity in CF1 albino mouse assessed as inhibition of subcutaneous pentylenetetrazole-induced seizures at 30 mg/kg, ip after 0.5 hrs; assay type: functional, organism-based; design: dose 30 mg/kg
How it was run: (§1)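 Adult male CF no. 1 albino mice (18-25 g) dosed ip with compound suspended in 0.5% methylcellulose (0.01 mL/g). Convulsant: pentylenetetrazol dissolved in 0.9% saline as a 0.85% solution for mice, given subcutaneously.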

[2] = tested on: Mus musculus; experiment: Anticonvulsant activity in CF1 albino mouse assessed as inhibition of subcutaneous pentylenetetrazole-induced seizures at 100 mg/kg, ip after 0.5 hrs; assay type: functional, organism-based; design: dose 100 mg/kg; how it was run: as §1
[3] = tested on: Mus musculus; experiment: Anticonvulsant activity in CF1 albino mouse assessed as inhibition of subcutaneous pentylenetetrazole-induced seizures at 300 mg/kg, ip after 0.5 hrs; assay type: functional, organism-based; design: dose 300 mg/kg; how it was run: as §1
[4] = tested on: Mus musculus; experiment: Anticonvulsant activity in CF1 albino mouse assessed as inhibition of subcutaneous pentylenetetrazole-induced seizures at 30 mg/kg, ip after 4 hrs; assay type: functional, organism-based; design: dose 30 mg/kg; how it was run: as §1
[5] = tested on: Mus musculus; experiment: Anticonvulsant activity in CF1 albino mouse assessed as inhibition of subcutaneous pentylenetetrazole-induced seizures at 100 mg/kg, ip after 4 hrs; assay type: functional, organism-based; design: dose 100 mg/kg; how it was run: as §1
[6] = tested on: Mus musculus; experiment: Teratogenic effect in SWV mouse assessed as resorptions at 511 mg/kg, ip administered on morning of day 8 of gestation; assay type: toxicity, organism-based; design: dose 511 mg/kg, route intraperitoneal; details: in vivo
How it was run: (§2)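 SWV inbred mice: two-month-old nulligravid females mated overnight with males and checked for vaginal plugs next morning; gestation onset taken as 10 p.m. the previous night. On gestation day 8.5 each dam got one ip injection, 0.55–2.7 mmol/kg, in 25% aqueous Cremophor EL (vehicle controls dosed alike), 10 μL/g body weight. Litters and implants tallied; resorptions and live fetuses reported as counts with percentages.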

[7] = tested on: Mus musculus; experiment: Teratogenic effect in SWV mouse assessed as resorptions at 310 mg/kg, ip administered on morning of day 8 of gestation; assay type: toxicity, organism-based; design: dose 310 mg/kg, route intraperitoneal; details: in vivo; how it was run: as §2
[8] = tested on: Mus musculus; experiment: Teratogenic effect in SWV mouse assessed as resorptions at 156 mg/kg, ip administered on morning of day 8 of gestation; assay type: toxicity, organism-based; design: dose 156 mg/kg, route intraperitoneal; details: in vivo; how it was run: as §2
[9] = tested on: Mus musculus; experiment: Teratogenic effect in SWV mouse assessed as fetuses with neural tube deffects at 310 mg/kg, ip administered on morning of day 8 of gestation; assay type: toxicity, organism-based; design: dose 310 mg/kg, route intraperitoneal; details: in vivo
How it was run: (§3)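 Two-month-old nulligravid SWV females were mated overnight and checked for vaginal plugs the next morning; gestation onset was set at 10 p.m. the previous night. On gestation day 8.5, each dam received a single ip injection (0.55-2.7 mmol/kg range) or vehicle (25% aqueous Cremophor EL) at 10 μL/g body weight. Litters were scored for implants, resorptions, live and dead fetuses, and fetuses with neural tube defects.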

[10] = tested on: Mus musculus; experiment: Teratogenic effect in SWV mouse assessed as fetuses with neural tube deffects at 156 mg/kg, ip administered on morning of day 8 of gestation; assay type: toxicity, organism-based; design: dose 156 mg/kg, route intraperitoneal; details: in vivo; how it was run: as §3
[11] = tested on: Mus musculus; experiment: Teratogenic effect in SWV mouse assessed as live fetuses at 511 mg/kg, ip administered on morning of day 8 of gestation; assay type: toxicity, organism-based; design: dose 511 mg/kg, route intraperitoneal; details: in vivo; how it was run: as §2
[12] = tested on: Mus musculus; experiment: Teratogenic effect in SWV mouse assessed as live fetuses at 310 mg/kg, ip administered on morning of day 8 of gestation; assay type: toxicity, organism-based; design: dose 310 mg/kg, route intraperitoneal; details: in vivo; how it was run: as §3
[13] = tested on: Mus musculus; experiment: Teratogenic effect in SWV mouse assessed as live fetuses at 156 mg/kg, ip administered on morning of day 8 of gestation; assay type: toxicity, organism-based; design: dose 156 mg/kg, route intraperitoneal; details: in vivo; how it was run: as §3
[14] = tested on: Mus musculus; experiment: Anticonvulsant activity in CF1 albino mouse assessed as inhibition of maximal electroshock-induced seizures at 30 mg/kg, ip after 0.5 hrs; assay type: functional, organism-based; design: dose 30 mg/kg
How it was run: (§4)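 Test compounds suspended in 0.5% methylcellulose and given ip to adult male CF no. 1 albino mice (18-25 g) at 0.01 mL/g body weight before maximal electroshock challenge.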

[15] = tested on: Mus musculus; experiment: Anticonvulsant activity in CF1 albino mouse assessed as inhibition of maximal electroshock-induced seizures at 100 mg/kg, ip after 0.5 hrs; assay type: functional, organism-based; design: dose 100 mg/kg; how it was run: as §4
[16] = tested on: Mus musculus; experiment: Anticonvulsant activity in CF1 albino mouse assessed as inhibition of maximal electroshock-induced seizures at 300 mg/kg, ip after 0.5 hrs; assay type: functional, organism-based; design: dose 300 mg/kg; how it was run: as §4
[17] = tested on: Mus musculus; experiment: Anticonvulsant activity in CF1 albino mouse assessed as inhibition of maximal electroshock-induced seizures at 30 mg/kg, ip after 4 hrs; assay type: functional, organism-based; design: dose 30 mg/kg; how it was run: as §4
[18] = tested on: Mus musculus; experiment: Anticonvulsant activity in CF1 albino mouse assessed as inhibition of maximal electroshock-induced seizures at 300 mg/kg, ip after 4 hrs; assay type: functional, organism-based; design: dose 300 mg/kg; how it was run: as §4
[19] = tested on: Mus musculus; experiment: Anticonvulsant activity in CF1 albino mouse assessed as inhibition of subcutaneous pentylenetetrazole-induced seizures at 300 mg/kg, ip after 4 hrs; assay type: functional, organism-based; design: dose 300 mg/kg; how it was run: as §1
[20] = tested on: Mus musculus; experiment: Neurotoxicity in CF1 albino mouse assessed as motor impairment at 30 mg/kg, ip after 0.5 hrs; assay type: toxicity, organism-based; design: dose 30 mg/kg, route intraperitoneal; details: in vivo
[21] = tested on: Mus musculus; experiment: Neurotoxicity in CF1 albino mouse assessed as motor impairment at 100 mg/kg, ip after 0.5 hrs; assay type: toxicity, organism-based; design: dose 100 mg/kg, route intraperitoneal; details: in vivo
[22] = tested on: Mus musculus; experiment: Neurotoxicity in CF1 albino mouse assessed as motor impairment at 300 mg/kg, ip after 0.5 hrs; assay type: toxicity, organism-based; design: dose 300 mg/kg, route intraperitoneal; details: in vivo
[23] = tested on: Mus musculus; experiment: Neurotoxicity in CF1 albino mouse assessed as motor impairment at 30 mg/kg, ip after 4 hrs; assay type: toxicity, organism-based; design: dose 30 mg/kg, route intraperitoneal; details: in vivo
[24] = tested on: Mus musculus; experiment: Neurotoxicity in CF1 albino mouse assessed as motor impairment at 100 mg/kg, ip after 4 hrs; assay type: toxicity, organism-based; design: dose 100 mg/kg, route intraperitoneal; details: in vivo
[25] = tested on: Mus musculus; experiment: Neurotoxicity in CF1 albino mouse assessed as motor impairment at 300 mg/kg, ip after 4 hrs; assay type: toxicity, organism-based; design: dose 300 mg/kg, route intraperitoneal; details: in vivo
[26] = species: Rattus norvegicus; experiment: Protective index, ratio of TD50 for rat to ED50 for maximal electroshock-induced rat seizure model
[27] = tested on: Rattus norvegicus; experiment: Neurotoxicity in Sprague-Dawley rat assessed as motor impairment at 30 mg/kg, po after 0.25 to 4 hrs; details: in vivo
[28] = tested on: Rattus norvegicus; experiment: Anticonvulsant activity in po dosed rat assessed as inhibition of maximal electroshock-induced seizures
[29] = Teratogenic effect in SWV mouse assessed as dead fetuses at 91 mg/kg, ip administered on morning of day 8 of gestation; details: in vivo
[30] = Teratogenic effect in SWV mouse assessed as dead fetuses at 522 mg/kg, ip administered on morning of day 8 of gestation; details: in vivo, read-out: Ratio TD50/ED50

CCCC(CC)C(=O)Nc1ccc(S(N)(=O)=O)cc1 (stereo not given)
Activity [1]: inactive | Activity [2]: inactive | Activity [3]: inactive | Activity [4]: inactive | Activity [5]: inactive | Activity [6]: 98.5% | Activity [7]: 72% | Activity [8]: 15.7% | Activity [9]: 13.3% | Activity [10]: 1% | Activity [11]: 1.5% | Activity [12]: 28% | Activity [13]: 84.3% | Activity [14]: inactive | Activity [15]: inactive | Activity [16]: inactive | Activity [17]: inactive | Activity [18]: Active | Activity [19]: inactive | Activity [20]: Non-toxic | Activity [21]: Non-toxic | Activity [22]: Non-toxic | Activity [23]: Non-toxic | Activity [24]: Non-toxic | Activity [25]: Non-toxic | Ratio TD50/ED50 [26]: >43.1 | Activity [27]: Non-toxic | ED50 [28]: 11.6 mg/kg | ED50 [29]: 11.6 mg/kg | selectivity ratio [30]: 43.1
